Most compounds without a hit are left out; they make up all but 2.9% or so of the library.
C2C12 statin = suppressors of simvastatin-induced myotoxicity in C2C12 myotubes; ATP luminescence, 48 h; scaled: DMSO 0, geranylgeraniol control 100; AID 602340; hit rate 0.78% among 330,000; rescue of ATP level, % at 7.49 µM;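 active = mean ATP rescue above about 67%, or every replicate alone reaching that limit, limit read from the data, passing the limit was not always enough; inconclusive = no clear call, values can overlap the other calls; inactive = mean under the limit and some replicate under it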;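 note: myotubes were challenged with 10 µM simvastatin during compound exposure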
DENV2 CPE rescue = protects cells from dengue virus 2 cytopathic effect | DENV2-infected cells, cytopathic effect rescue, plate reader | CPE inhibition, % at 9.99 µM | hit rate 1.7% among 350,000 | AID 651640; in the data active = CPE inhibition above about 20%, passing the limit was not always enough; inconclusive = no clear call, values can overlap the other calls; tested in BHK-21 cells
PGC1a acetyl inh = modulators of PGC1a acetylation; U2OS PGC1a acetylation, AlphaScreen anti-acetyl-lysine; with virally co-expressed GCN5 acetyltransferase; AID 651687; inhibition, % at 15.6 µM; hit rate 0.17% among 350,000;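 active = every replicate shows inhibition of at least 40%; inconclusive = mean inhibition at least 40% but some replicate below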
S100A4 MyoIIA = blocks human S100A4 binding to myosin IIA peptide. hit rate 0.14% among 360,000. inhibition, % at 10.7 µM. P26447. S100A4/TAMRA-MyoIIA peptide fluorescence polarization;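 active = mean inhibition of at least 70% across replicates, with every replicate also reaching that level; inconclusive = mean inhibition reaches 70% but some replicates fall short; inactive = mean inhibition below 70%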
Target sequence (P26447 whole entry, looked up): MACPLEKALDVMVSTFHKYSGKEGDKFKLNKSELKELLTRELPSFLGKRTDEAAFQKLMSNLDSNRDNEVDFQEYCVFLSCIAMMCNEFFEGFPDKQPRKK
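Material: S100A4 monomer protein / Buffer or medium: 50 mM HEPES pH 7.2, 10 mM CaCl2, 100 mM KCl / Times: 5 min incubation before reading / Benchmarks: neutral control DMSO, positive control TFP / Reagent: labelled myosin peptide probe, 5 nM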
SIRT5 inh = inhibitors of human sirtuin-5 desuccinylase; Q9NXA8; Purified SirT5, succinyl-peptide AMC, trypsin-coupled fluorescence; inhibition, % at 15 µM; hit rate 1.1% among 330,000; AID 652115; in the data active = inhibition above about 15%; inconclusive = no clear call, values can overlap the other calls
Target sequence (Q9NXA8 whole entry, looked up): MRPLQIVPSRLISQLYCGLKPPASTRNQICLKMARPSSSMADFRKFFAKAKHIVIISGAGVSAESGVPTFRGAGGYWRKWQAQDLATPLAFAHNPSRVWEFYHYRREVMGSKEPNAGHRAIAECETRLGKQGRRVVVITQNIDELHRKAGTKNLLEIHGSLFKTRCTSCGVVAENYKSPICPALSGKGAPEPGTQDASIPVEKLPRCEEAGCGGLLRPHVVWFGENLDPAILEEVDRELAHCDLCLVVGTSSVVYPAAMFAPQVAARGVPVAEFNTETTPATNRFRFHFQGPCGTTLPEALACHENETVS
Large screens that a line does not name were inactive.

O=C(Nc1cccc(Cl)c1)N1C[C@H]2[C@@H](c3ccccc31)[C@H](CO)N2CC1CCOCC1	none
O=C(c1ccco1)N1CCN(C2c3ccccc3-c3ccccc32)CC1	DENV2 CPE rescue 54.4
O=C(NCC1CC1)Nc1ccccc1F	PGC1a acetyl inh 83
Cc1noc(C)c1S(=O)(=O)N(C)C[C@@H]1OCCCC[C@@H](C)Oc2ccc(NC(=O)Nc3ccc(F)cc3)cc2C(=O)N([C@@H](C)CO)C[C@@H]1C	DENV2 CPE rescue 45.7 (no result: C2C12 statin)
COc1ccc(NC(=O)N(C)C[C@H]2Oc3ccc(NC(=O)C4CC4)cc3CC(=O)N([C@H](C)CO)C[C@H]2C)cc1	SIRT5 inh -5.8 (no result: S100A4 MyoIIA)
C[C@@H]1CN([C@@H](C)CO)C(=O)c2cc(NC(=O)Nc3ccc(F)cc3)ccc2O[C@@H]1CN(C)Cc1ccc(Cl)c(Cl)c1	none
C[C@H](CO)N1C[C@H](C)[C@@H](CN(C)Cc2ccccc2F)Oc2cc(C#CCN(C)C)ccc2S1(=O)=O	none
CNC[C@H]1OCCCC[C@H](C)Oc2ccc(NC(=O)C3CCCCC3)cc2C(=O)N([C@@H](C)CO)C[C@@H]1C	DENV2 CPE rescue inconclusive
CCCNC(=O)N1[C@@H](C#N)[C@@H](c2ccc(C#Cc3cccc(F)c3)cc2)[C@@H]1CO	none
Cc1oc2ccc(NS(=O)(=O)c3ccccc3)cc2c1C(=O)Nc1ccccc1	SIRT5 inh 21 (no result: C2C12 statin, PGC1a acetyl inh)
C[C@@H](C(=O)NCCc1ccccc1)N1C(=O)N2CCc3c([nH]c4ccccc34)[C@@]2(C)C1=O	DENV2 CPE rescue 37
Cn1ncc(Cl)c1C(=O)Nc1cccnc1	C2C12 statin 101 (no result: DENV2 CPE rescue, S100A4 MyoIIA, SIRT5 inh)
CCCCNC(=O)c1onc(CSc2cccc(OCC)c2)c1C(=O)O	DENV2 CPE rescue 24 (no result: SIRT5 inh)
C[C@@H]1CN([C@H](C)CO)C(=O)c2cccc(NS(=O)(=O)c3ccc(F)cc3)c2O[C@@H]1CN(C)C(=O)Nc1ccc2c(c1)OCO2	DENV2 CPE rescue 24.1
C[C@@H]1CCCCO[C@@H](CN(C)Cc2ccncc2)[C@@H](C)CN([C@H](C)CO)C(=O)c2cc(NC(=O)Cc3ccccc3)ccc2O1	none
CCn1cc(C(=O)N(C)c2ccccc2F)c2cc(OC)c(OC)cc2c1=O	none
C[C@@H]1CN([C@@H](C)CO)C(=O)c2cccc(NC(=O)c3ccc(-c4nccs4)cc3)c2O[C@@H]1CN(C)S(C)(=O)=O	DENV2 CPE rescue 24.0 (no result: C2C12 statin)
O=C(CCCN1C(=O)/C(=C/c2ccc3c(c2)OCO3)SC1=S)Nc1ccc(C(=O)O)cc1	none
COc1ccc(CN(C)C[C@H]2OCCCC[C@@H](C)Oc3ccc(N(C)C)cc3C(=O)N([C@H](C)CO)C[C@@H]2C)cc1	none
CC(=O)CSc1ccc(-c2nc3ccccc3[nH]2)cn1	none (no result: PGC1a acetyl inh)
O=C(c1ccc2c(c1)OCO2)N1CC(=O)N2[C@H](C1)[C@H](c1ccc(C#CCC3CCCC3)cc1)[C@@H]2CO	SIRT5 inh 23.7 (no result: C2C12 statin)
CCS(=O)(=O)N1CC(=O)N2[C@@H](CO)[C@@H](c3ccc(C#CC4CCCCC4)cc3)[C@@H]2C1	none (no result: C2C12 statin)
N#Cc1ccccc1COC(=O)CCCC1=NS(=O)(=O)c2ccccc2N1	SIRT5 inh 32
CN(C)C(=O)C[C@@H]1CC[C@H]2[C@H](COc3ccc(NC(=O)Nc4cccc(Cl)c4)cc3C(=O)N2C)O1	none
CCCNC(=O)Nc1ccc2c(c1)OC[C@H](C)N(Cc1ccc(-c3ccccn3)cc1)C[C@@H](C)[C@H](OC)CN(C)C2=O	DENV2 CPE rescue 25 (no result: SIRT5 inh)
CC(C)NC(=O)Nc1ccc2c(c1)CC(=O)N([C@H](C)CO)C[C@@H](C)[C@H](CN(C)S(=O)(=O)c1ccc(F)cc1)O2	none (no result: DENV2 CPE rescue, S100A4 MyoIIA, SIRT5 inh)
COc1ccc(NC(=O)CCCN2C(=O)/C(=C\c3ccco3)SC2=S)cc1	none (no result: C2C12 statin, DENV2 CPE rescue, S100A4 MyoIIA, SIRT5 inh)
Cc1cccc(S(=O)(=O)N[C@@H]2CC[C@@H](CCNC(=O)Nc3cc(F)ccc3F)O[C@@H]2CO)c1	DENV2 CPE rescue 39
COc1ccc(CN(C)C[C@H]2Oc3ccc(NC(=O)C4CC4)cc3CC(=O)N([C@@H](C)CO)C[C@@H]2C)cc1	none
C[C@@H]1CN([C@@H](C)CO)C(=O)c2cc(NC(=O)Nc3ccc(C(F)(F)F)cc3)ccc2O[C@@H](C)CCCCO[C@@H]1CN(C)Cc1ccncc1	none (no result: C2C12 statin)
C[C@@H]1CN([C@@H](C)CO)C(=O)c2cc(NC(=O)c3ccccc3)ccc2O[C@@H](C)CCCCO[C@@H]1CN(C)C(=O)CCCN(C)C	none
CC(C)c1ccc(Nc2ccc(C(=O)O)cc2[N+](=O)[O-])cc1	SIRT5 inh 30.4
CCn1cc([N+](=O)[O-])c(C(=O)N2N=C(c3ccc4ccccc4c3)CC2c2ccccc2O)n1 (stereo unspecified)	none (no result: DENV2 CPE rescue, S100A4 MyoIIA, SIRT5 inh)
CC(C)OC(=O)N(C)C[C@@H]1OCc2ccccc2-c2ccccc2C(=O)N([C@H](C)CO)C[C@H]1C	none (no result: C2C12 statin)
C[C@@H]1CN([C@@H](C)CO)C(=O)c2cc(NC(=O)Nc3ccc4c(c3)OCO4)ccc2O[C@H]1CN(C)Cc1ccc2c(c1)OCO2	none
C[C@H]1CN([C@@H](C)CO)C(=O)Cc2cc(NC(=O)Cc3cn(C)c4ccccc34)ccc2O[C@@H]1CN(C)CC1CC1	none
CNC(=O)Cn1ncc2c(C)n(Cc3ccc(C)cc3)c(C)c2c1=O	C2C12 statin 119.8 (no result: DENV2 CPE rescue, S100A4 MyoIIA, SIRT5 inh)
COCC(=O)N1C[C@@H](C)[C@H](OC)CN(C)C(=O)c2ccc(NC(=O)c3ccccc3)cc2OC[C@H]1C	none
COc1ccccc1S(=O)(=O)N1[C@@H]2CNC[C@H]1C2c1ccc(-c2cccnc2)cc1 (stereo partly specified)	none (no result: C2C12 statin)
C[C@H]1CN([C@@H](C)CO)C(=O)c2cccc(NC(=O)C3CCCCC3)c2O[C@@H]1CN(C)C(=O)Nc1ccc(F)cc1	none
C[C@@H]1CN([C@@H](C)CO)C(=O)c2cccc(NC(=O)C3CC3)c2O[C@H]1CN(C)CC1CC1	none
COc1ccc(S(=O)(=O)Nc2ccc3c(c2)OC[C@H](C)NC[C@@H](C)[C@H](OC)CN(C)C3=O)cc1	none
CCOC(=O)c1c(CSc2ccsc2)n(C)c2cc(Br)c(O)c(CN(C)C)c12	SIRT5 inh 20 (no result: C2C12 statin)
O=C1CC(c2ccccc2)Oc2cc(O)cc(O)c21 (stereo unspecified)	DENV2 CPE rescue 70
CO[C@H]1CN(C)C(=O)c2cc(NC(=O)Nc3ccccc3Cl)ccc2OC[C@H](C)NC[C@@H]1C	none
CC(=O)c1c(C)[nH]c(C(=O)CSc2nnc(C3CCCCC3)n2N)c1C	C2C12 statin 122 (no result: DENV2 CPE rescue, S100A4 MyoIIA, SIRT5 inh)
O=C(Cc1ccccn1)N1CC(=O)N2[C@H](CO)[C@@H](c3ccc(C#CC4CC4)cc3)[C@@H]2C1	none (no result: C2C12 statin)
COCC#Cc1ccc([C@H]2[C@H]3CN(S(=O)(=O)c4cccc(OC)c4)CCCCN3[C@H]2CO)cc1	DENV2 CPE rescue 23 (no result: C2C12 statin)
CC(C)NC(=O)N(C)C[C@@H]1Oc2ccc(NS(=O)(=O)c3cccs3)cc2C(=O)N([C@@H](C)CO)C[C@@H]1C	none (no result: C2C12 statin, DENV2 CPE rescue, S100A4 MyoIIA, SIRT5 inh)
COCC(=O)Nc1ccc2c(c1)C(=O)N(C)C[C@@H](OC)[C@H](C)CN(C(=O)c1ccccc1F)[C@H](C)CO2	none
C[C@@H]1CCCCO[C@H](CN(C)C(=O)CCCN(C)C)[C@@H](C)CN([C@H](C)CO)C(=O)c2cc(NC(=O)Nc3ccc(F)cc3)ccc2O1	DENV2 CPE rescue 37 (no result: C2C12 statin)
CC1(C)CC(=O)C2=C(C1)c1c(ccc3ccccc13)NC2c1cc([N+](=O)[O-])cc([N+](=O)[O-])c1O (stereo unspecified)	SIRT5 inh 17 (no result: C2C12 statin)
Cc1noc(C)c1S(=O)(=O)Nc1cccc2c1O[C@H](CN(C)S(=O)(=O)c1ccc(F)cc1)[C@H](C)CN([C@@H](C)CO)C2=O	none
O=C(COc1ccccc1)N/N=C/c1sc(=O)n(Cc2cccc(C(=O)O)c2)c1Cl	SIRT5 inh 15.8 (no result: C2C12 statin, DENV2 CPE rescue)
